Experimental data from ChEMBL document CHEMBL1124476, “1-(2-aminoethyl)-6-aryl-4H- [1,2,4]triazolo[4,3-a][1,4]benzodiazepines with diuretic and natriuretic activity” (J Med Chem, 1989).

Assays:
Rattus norvegicus [1] = species: Rattus norvegicus; experiment: […]; format: ADME, organism-based, Urine; parameters: dose 10 mg/kg, route oral; conditions: in vivo, po, 10 mg/kg
In short: (§1)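 Male Sprague-Dawley rats, about 160 g, fasted 24 h and water withheld 1 1/2 h beforehand; food and water withheld during the test. Dosing by gavage with 25 mL/kg 0.9% saline containing 0.5% (carboxymethyl)cellulose, agent dissolved or suspended. Three cages of two rats each per dose, held in metabolism cages. Urine collected over 5 h. Volume given in mL, Na+ in mequiv. Significance versus control at P < 0.05.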

Rattus norvegicus [2] = species: Rattus norvegicus; experiment: […]; format: ADME, organism-based, Urine; parameters: dose 100 mg/kg, route oral; conditions: in vivo, po, 100 mg/kg; in short: as §1
Rattus norvegicus [3] = species: Rattus norvegicus; experiment: […]; format: ADME, organism-based, Urine; parameters: dose 3 mg/kg, route oral; conditions: in vivo, po, 3 mg/kg; in short: as §1
Rattus norvegicus [4] = species: Rattus norvegicus; experiment: […]; format: ADME, organism-based, Urine; parameters: dose 0.3 mg/kg, route oral; conditions: in vivo, po, 0.3 mg/kg
In short: (§2)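 Dose-response test in male Sprague-Dawley rats of about 160 g, fasted 24 h, with water withheld 1½ h before and during the test. Each rat got a single gavage of 25 mL/kg 0.9% saline with 0.5% carboxymethylcellulose carrying the agent (0.3–100 mg/kg range). Rats were housed two per metabolism cage, and urine was collected for 5 h. Mean urine volume (mL) was compared with controls (P < 0.05).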

Rattus norvegicus [5] = species: Rattus norvegicus; experiment: […]; format: ADME, organism-based, Urine; parameters: dose 1 mg/kg, route oral; conditions: in vivo, po, 1 mg/kg; in short: as §2
Rattus norvegicus [6] = experiment: Mean excretion of potassium in conscious rats at a dose of 10 mg/kg given orally; format: ADME, organism-based; parameters: dose 10 mg/kg, route oral; conditions: in vivo, po
In short: (§3)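 Secondary dose-response in male Sprague-Dawley rats (~160 g), fasted and hydrated as in the primary screen. Oral gavage at 0.3-100 mg/kg in 25 mL/kg saline/0.5% CMC, three cages of two rats per dose. Urine collected 5 h; Na, K, Cl, HCO3 measured. Values are mean excretion (mequiv), compared with controls at P < 0.05.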

Rattus norvegicus [7] = experiment: Mean excretion of potassium in conscious rats at a dose of 100 mg/kg given orally; format: ADME, organism-based; parameters: dose 100 mg/kg, route oral; conditions: in vivo, po; in short: as §3
Rattus norvegicus [8] = experiment: Mean excretion of potassium in conscious rats at a dose of 3.0 mg/kg given orally; format: ADME, organism-based; parameters: dose 3 mg/kg, route oral; conditions: in vivo, po; in short: as §3
Rattus norvegicus [9] = experiment: Mean excretion of potassium in conscious rats at a dose of 30 mg/kg given orally; format: ADME, organism-based; parameters: dose 30 mg/kg, route oral; conditions: in vivo, po; in short: as §3
Rattus norvegicus [10] = experiment: Mean excretion of sodium in conscious rats at a dose of 0.3 mg/kg given orally; format: ADME, organism-based; parameters: dose 0.3 mg/kg, route oral; conditions: in vivo, po; in short: as §1
Rattus norvegicus [11] = experiment: Mean excretion of […] in conscious rats at a dose of 1.0 mg/kg given orally; format: ADME, organism-based; parameters: dose 1 mg/kg, route oral; conditions: in vivo, po; in short: as §1
Rattus norvegicus [12] = experiment: Mean excretion of sodium in conscious rats at a dose of 10 mg/kg given orally; format: ADME, organism-based; parameters: dose 10 mg/kg, route oral; conditions: in vivo, po; in short: as §1
Rattus norvegicus [13] = experiment: Mean excretion of sodium in conscious rats at a dose of 100 mg/kg given orally; format: ADME, organism-based; parameters: dose 100 mg/kg, route oral; conditions: in vivo, po; in short: as §1
Rattus norvegicus [14] = experiment: Mean excretion of sodium in conscious rats at a dose of 3.0 mg/kg given orally; format: ADME, organism-based; parameters: dose 3 mg/kg, route oral; conditions: in vivo, po; in short: as §1
Rattus norvegicus [15] = experiment: Mean excretion of sodium in conscious rats at a dose of 30 mg/kg given orally; format: ADME, organism-based; parameters: dose 30 mg/kg, route oral; conditions: in vivo, po; in short: as §1
Rattus norvegicus [16] = experiment: Mean excretion of chloride in conscious rats at a dose of 1.0 mg/kg given orally; format: ADME, organism-based; parameters: dose 1 mg/kg, route oral; conditions: in vivo, po; in short: as §3
Rattus norvegicus [17] = experiment: Mean excretion of chloride in conscious rats at a dose of 10 mg/kg given orally; format: ADME, organism-based; parameters: dose 10 mg/kg, route oral; conditions: in vivo, po; in short: as §3
Rattus norvegicus [18] = experiment: Mean excretion of chloride in conscious rats at a dose of 100 mg/kg given orally; format: ADME, organism-based; parameters: dose 100 mg/kg, route oral; conditions: in vivo, po; in short: as §3
Rattus norvegicus [19] = experiment: Mean excretion of chloride in conscious rats at a dose of 30 mg/kg given orally; format: ADME, organism-based; parameters: dose 30 mg/kg, route oral; conditions: in vivo, po; in short: as §3
Rattus norvegicus [20] = experiment: Mean excretion of chloride in conscious rats at a dose of 3.0 mg/kg given orally; format: ADME, organism-based; parameters: dose 3 mg/kg, route oral; conditions: in vivo, po; in short: as §3
Rattus norvegicus [21] = experiment: Mean excretion of Cl- in conscious rats at a dose of 0.3 mg/kg given orally; format: ADME, organism-based, Urine; parameters: dose 0.3 mg/kg, route oral; conditions: in vivo, po; in short: as §2
Rattus norvegicus [22] = experiment: Mean excretion of potassium in conscious rats at a dose of 1.0 mg/kg given orally; format: ADME, organism-based; parameters: dose 1 mg/kg, route oral; conditions: in vivo, po; in short: as §3
Rattus norvegicus [23] = experiment: Mean excretion of potassium in conscious rats at a dose of 0.3 mg/kg given orally; format: ADME, organism-based; parameters: dose 0.3 mg/kg, route oral; conditions: in vivo, po; in short: as §3
[24] = Diuretic activity at 40 mg/kg (screening dose-84.7 umol/kg) in […] in a two stage experiment; T/C1.2 = urine vol of treated rats / urine vol of control rats; format: functional
In short: (§4)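 40 mg/kg given by gavage in 25 mL/kg 0.9% saline with 0.5% (carboxymethyl)cellulose. Four rats per agent, two per metabolism cage; 20 controls; 5 h urine. T/C = treated/control urine volume. Stage-1 T/C of 1.66 or more leads to stage 2; product T/C1·T/C2 of 3.34 or more counts as active.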

[25] = Diuretic activity at 40 mg/kg (screening dose-84.7 umol/kg) in […] in a one stage experiment; T/C = urine vol of treated rats / urine vol of control rats; format: functional; in short: as §4
Rattus norvegicus [26] = species: Rattus norvegicus; experiment: […]; format: ADME, organism-based, Urine; parameters: dose 30 mg/kg, route oral; conditions: in vivo, po, 30 mg/kg; in short: as §1
[27] = Diuretic activity at 40 mg/kg (screening dose-84 umol/kg) in male […] in a one stage experiment; T/C = urine vol of treated rats / urine vol of control rats; format: functional; in short: as §4

SMILES: COc1ccc(C(CN(C)C)c2nnc3n2-c2ccc(Cl)cc2C(c2ccccc2)=NC3)cc1 (stereo not drawn)
- Mean urine volume (Rattus norvegicus [1]): 5.74 mL
- Mean urine volume (Rattus norvegicus [2]): 12.25 mL
- Mean urine volume (Rattus norvegicus [3]): 4.98 mL
- Mean urine volume (Rattus norvegicus [4]): 4.13 mL
- Mean urine volume (Rattus norvegicus [5]): 4.81 mL
- Mean excretion of K+ (Rattus norvegicus [6]): 0.19 m equiv
- Mean excretion of K+ (Rattus norvegicus [7]): 0.26 m equiv
- Mean excretion of K+ (Rattus norvegicus [8]): 0.23 m equiv
- Mean excretion of K+ (Rattus norvegicus [9]): 0.18 m equiv
- Mean excretion of Na+ (Rattus norvegicus [10]): 0.67 m equiv
- Mean excretion of Na+ (Rattus norvegicus [11]): 0.66 m equiv
- Mean excretion of Na+ (Rattus norvegicus [12]): 0.93 m equiv
- Mean excretion of Na+ (Rattus norvegicus [13]): 1.91 m equiv
- Mean excretion of Na+ (Rattus norvegicus [14]): 0.68 m equiv
- Mean excretion of Na+ (Rattus norvegicus [15]): 1.58 m equiv
- Mean excretion of Cl- (Rattus norvegicus [16]): 0.71 m equiv
- Mean excretion of Cl- (Rattus norvegicus [17]): 0.93 m equiv
- Mean excretion of Cl- (Rattus norvegicus [18]): 1.65 m equiv
- Mean excretion of Cl- (Rattus norvegicus [19]): 1.55 m equiv
- Mean excretion of Cl- (Rattus norvegicus [20]): 0.75 m equiv
- Mean excretion of Cl- (Rattus norvegicus [21]): 0.71 m equiv
- Mean excretion of K+ (Rattus norvegicus [22]): 0.25 m equiv
- Mean excretion of K+ (Rattus norvegicus [23]): 0.23 m equiv
- T/C 1.2 [24]: 5.57
- T/C 1 [25]: 2.77
- Mean urine volume (Rattus norvegicus [26]): 10.47 mL

SMILES: COc1ccccc1C(CN(C)C)c1nnc2n1-c1ccc(Cl)cc1C(c1ccccc1)=NC2 (stereo not drawn)
- Mean urine volume (Rattus norvegicus [1]): 4.92 mL
- Mean urine volume (Rattus norvegicus [2]): 4.56 mL
- Mean urine volume (Rattus norvegicus [3]): 5.38 mL
- Mean urine volume (Rattus norvegicus [4]): 4.8 mL
- Mean urine volume (Rattus norvegicus [5]): 5.08 mL
- Mean excretion of K+ (Rattus norvegicus [6]): 0.22 m equiv
- Mean excretion of K+ (Rattus norvegicus [7]): 0.26 m equiv
- Mean excretion of K+ (Rattus norvegicus [8]): 0.24 m equiv
- Mean excretion of K+ (Rattus norvegicus [9]): 0.23 m equiv
- Mean excretion of Na+ (Rattus norvegicus [10]): 0.63 m equiv
- Mean excretion of Na+ (Rattus norvegicus [11]): 0.6 m equiv
- Mean excretion of Na+ (Rattus norvegicus [12]): 0.72 m equiv
- Mean excretion of Na+ (Rattus norvegicus [13]): 0.6 m equiv
- Mean excretion of Na+ (Rattus norvegicus [14]): 0.68 m equiv
- Mean excretion of Na+ (Rattus norvegicus [15]): 0.61 m equiv
- Mean excretion of Cl- (Rattus norvegicus [16]): 0.69 m equiv
- Mean excretion of Cl- (Rattus norvegicus [17]): 0.71 m equiv
- Mean excretion of Cl- (Rattus norvegicus [18]): 0.69 m equiv
- Mean excretion of Cl- (Rattus norvegicus [19]): 0.76 m equiv
- Mean excretion of Cl- (Rattus norvegicus [20]): 0.8 m equiv
- Mean excretion of Cl- (Rattus norvegicus [21]): 0.69 m equiv
- Mean excretion of K+ (Rattus norvegicus [22]): 0.23 m equiv
- Mean excretion of K+ (Rattus norvegicus [23]): 0.17 m equiv
- T/C 1.2 [24]: 5.03
- T/C 1 [25]: 2.69
- Mean urine volume (Rattus norvegicus [26]): 5.19 mL

SMILES: CN(C)CC(c1ccccc1)c1nnc2n1-c1ccc(Cl)cc1C(c1ccc(Cl)cc1)=NC2 (stereo not drawn)
- T/C 1 [27]: 1.49

SMILES: COc1cccc(C2=NCc3nnc(C(CN(C)C)c4ccccc4)n3-c3ccc(Cl)cc32)c1 (stereo not drawn)
- T/C 1 [25]: 1.34

SMILES: Nc1nc(N)c2nc(-c3ccccc3)c(N)nc2n1
- Mean urine volume (Rattus norvegicus [1]): 6.45 mL
- Mean urine volume (Rattus norvegicus [2]): 7.01 mL
- Mean urine volume (Rattus norvegicus [3]): 4.32 mL
- Mean urine volume (Rattus norvegicus [4]): 2.22 mL
- Mean urine volume (Rattus norvegicus [5]): 3.5 mL
- Mean excretion of K+ (Rattus norvegicus [6]): 0.08 m equiv
- Mean excretion of K+ (Rattus norvegicus [7]): 0.06 m equiv
- Mean excretion of K+ (Rattus norvegicus [8]): 0.1 m equiv
- Mean excretion of K+ (Rattus norvegicus [9]): 0.04 m equiv
- Mean excretion of Na+ (Rattus norvegicus [10]): 0.4 m equiv
- Mean excretion of Na+ (Rattus norvegicus [11]): 0.6 m equiv
- Mean excretion of Na+ (Rattus norvegicus [12]): 1 m equiv
- Mean excretion of Na+ (Rattus norvegicus [13]): 0.88 m equiv
- Mean excretion of Na+ (Rattus norvegicus [14]): 0.83 m equiv
- Mean excretion of Na+ (Rattus norvegicus [15]): 1.41 m equiv
- Mean excretion of Cl- (Rattus norvegicus [16]): 0.68 m equiv
- Mean excretion of Cl- (Rattus norvegicus [17]): 0.81 m equiv
- Mean excretion of Cl- (Rattus norvegicus [18]): 0.7 m equiv
- Mean excretion of Cl- (Rattus norvegicus [19]): 1.15 m equiv
- Mean excretion of Cl- (Rattus norvegicus [20]): 0.74 m equiv
- Mean excretion of Cl- (Rattus norvegicus [21]): 0.47 m equiv
- Mean excretion of K+ (Rattus norvegicus [22]): 0.1 m equiv
- Mean excretion of K+ (Rattus norvegicus [23]): 0.12 m equiv
- Mean urine volume (Rattus norvegicus [26]): 9.28 mL
